Measurements from ChEMBL document CHEMBL2086389, “Synthesis and biological evaluation of crown ether fused quinazoline analogues as potent EGFR inhibitors” (Bioorg Med Chem Lett, 2012).
Active and inactive are the calls of the source. The calls are words filed in the database; no cut-off is given here.

Legend:
[1] = target: T1, Epidermal growth factor receptor (Homo sapiens, UniProt P00533); assay: Inhibition of EGFR using GST-Crk as substrate assessed as phosphorylated Crk level after 20 mins by SDS-PAGE analysis
T1 sequence (P00533 whole entry): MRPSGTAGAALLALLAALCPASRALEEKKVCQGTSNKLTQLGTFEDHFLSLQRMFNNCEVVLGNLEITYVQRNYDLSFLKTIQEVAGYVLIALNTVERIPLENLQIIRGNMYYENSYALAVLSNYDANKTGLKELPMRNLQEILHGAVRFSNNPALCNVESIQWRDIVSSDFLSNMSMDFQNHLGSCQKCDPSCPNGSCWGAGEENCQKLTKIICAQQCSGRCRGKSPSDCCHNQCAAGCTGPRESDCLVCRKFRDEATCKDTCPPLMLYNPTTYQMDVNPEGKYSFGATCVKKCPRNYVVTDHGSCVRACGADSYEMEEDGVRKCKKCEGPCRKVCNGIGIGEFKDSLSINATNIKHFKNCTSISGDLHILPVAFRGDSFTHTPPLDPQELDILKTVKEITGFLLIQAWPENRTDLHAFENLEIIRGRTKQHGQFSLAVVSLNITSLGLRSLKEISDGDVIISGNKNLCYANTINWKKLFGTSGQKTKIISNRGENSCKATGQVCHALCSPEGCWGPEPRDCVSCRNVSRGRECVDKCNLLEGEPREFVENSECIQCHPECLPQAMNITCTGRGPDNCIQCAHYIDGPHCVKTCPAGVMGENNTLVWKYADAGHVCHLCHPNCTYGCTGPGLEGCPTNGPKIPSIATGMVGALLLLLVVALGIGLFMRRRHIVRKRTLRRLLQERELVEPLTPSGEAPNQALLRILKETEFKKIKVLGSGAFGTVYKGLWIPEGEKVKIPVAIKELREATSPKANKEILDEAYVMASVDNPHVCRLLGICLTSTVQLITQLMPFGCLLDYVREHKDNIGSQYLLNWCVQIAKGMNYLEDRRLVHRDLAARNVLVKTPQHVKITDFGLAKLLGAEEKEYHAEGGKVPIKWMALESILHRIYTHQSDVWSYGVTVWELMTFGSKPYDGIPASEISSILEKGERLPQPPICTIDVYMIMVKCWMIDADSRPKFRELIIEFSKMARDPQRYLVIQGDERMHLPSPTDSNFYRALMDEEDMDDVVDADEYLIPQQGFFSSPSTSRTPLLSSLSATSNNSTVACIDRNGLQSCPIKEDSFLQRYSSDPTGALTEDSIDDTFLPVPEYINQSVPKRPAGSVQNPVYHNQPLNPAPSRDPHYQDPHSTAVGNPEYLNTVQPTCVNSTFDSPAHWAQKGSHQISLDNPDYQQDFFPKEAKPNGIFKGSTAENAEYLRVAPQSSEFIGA
Procedure, shortened: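 Kinase mix was incubated with inhibitor at 0, 0.5, 2.5, 12.5 and 62.5 nM on ice for 10 min, then at 30 °C for 20 min. The reaction was quenched with SDS sample buffer at 100 °C for 4 min. Proteins were run on 10% SDS–PAGE and the dried gel was quantified by phosphorimager.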

[2] = target: T1, Epidermal growth factor receptor; assay: Inhibition of EGFR-mediated intracellular tyrosine phosphorylation in EGF-stimulated human A431 cells after 2.5 hrs by SDS-PAGE analysis; type: cell-based, A-431
Procedure, shortened: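 A431 cells were grown 2 days in DMEM with 10% FCS at 37 °C, 5% CO₂, then serum-starved 18 h. Inhibitor was added at 0, 10, 50, 250 and 1000 nM for 2.5 h at 37 °C. Cells were stimulated with 100 ng/ml EGF for 5 min and lysed in SDS buffer with 1 mM vanadate. Lysates were run on 10% SDS–PAGE, immunoblotted with anti-phosphotyrosine (pY99, 4G10), detected by ECL, and quantified by densitometry.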

[3] = target: Tyrosine-protein kinase ABL1 (Homo sapiens) (UniProt P00519); assay: Inhibition of Abl at >[…] nM
Chain of Tyrosine-protein kinase ABL1 (Homo sapiens) (P00519 whole entry): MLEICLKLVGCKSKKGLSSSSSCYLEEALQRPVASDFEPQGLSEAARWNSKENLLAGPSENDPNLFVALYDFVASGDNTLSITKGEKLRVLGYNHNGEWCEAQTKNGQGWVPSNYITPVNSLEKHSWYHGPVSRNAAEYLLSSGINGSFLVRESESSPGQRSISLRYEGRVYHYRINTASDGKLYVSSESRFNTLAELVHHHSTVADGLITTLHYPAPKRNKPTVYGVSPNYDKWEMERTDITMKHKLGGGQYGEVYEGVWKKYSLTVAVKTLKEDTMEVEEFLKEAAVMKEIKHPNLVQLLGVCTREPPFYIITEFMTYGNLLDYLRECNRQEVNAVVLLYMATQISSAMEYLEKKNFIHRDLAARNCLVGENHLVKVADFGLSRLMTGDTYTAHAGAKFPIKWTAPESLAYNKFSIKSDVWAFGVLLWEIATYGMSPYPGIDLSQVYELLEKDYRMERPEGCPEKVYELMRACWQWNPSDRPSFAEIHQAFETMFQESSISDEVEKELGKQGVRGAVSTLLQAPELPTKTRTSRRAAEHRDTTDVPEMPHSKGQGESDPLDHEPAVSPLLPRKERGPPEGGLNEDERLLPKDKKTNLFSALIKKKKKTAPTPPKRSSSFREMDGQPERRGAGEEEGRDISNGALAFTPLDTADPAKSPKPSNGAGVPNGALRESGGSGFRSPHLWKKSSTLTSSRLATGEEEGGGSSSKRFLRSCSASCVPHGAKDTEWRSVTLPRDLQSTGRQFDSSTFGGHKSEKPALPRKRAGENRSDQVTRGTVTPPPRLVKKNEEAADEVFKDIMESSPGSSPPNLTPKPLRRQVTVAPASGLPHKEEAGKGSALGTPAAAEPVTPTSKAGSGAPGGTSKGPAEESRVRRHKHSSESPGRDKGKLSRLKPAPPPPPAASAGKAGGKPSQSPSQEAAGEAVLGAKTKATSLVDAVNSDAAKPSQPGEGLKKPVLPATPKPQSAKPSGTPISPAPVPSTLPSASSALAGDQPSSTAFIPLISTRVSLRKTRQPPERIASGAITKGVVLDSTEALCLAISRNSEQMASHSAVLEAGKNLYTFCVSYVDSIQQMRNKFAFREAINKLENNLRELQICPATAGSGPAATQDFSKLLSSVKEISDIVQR

[4] = target: Tyrosine-protein kinase ABL2 (Homo sapiens) (UniProt P42684); assay: Inhibition of Arg at >[…] nM
Chain of Tyrosine-protein kinase ABL2 (Homo sapiens) (P42684 whole entry): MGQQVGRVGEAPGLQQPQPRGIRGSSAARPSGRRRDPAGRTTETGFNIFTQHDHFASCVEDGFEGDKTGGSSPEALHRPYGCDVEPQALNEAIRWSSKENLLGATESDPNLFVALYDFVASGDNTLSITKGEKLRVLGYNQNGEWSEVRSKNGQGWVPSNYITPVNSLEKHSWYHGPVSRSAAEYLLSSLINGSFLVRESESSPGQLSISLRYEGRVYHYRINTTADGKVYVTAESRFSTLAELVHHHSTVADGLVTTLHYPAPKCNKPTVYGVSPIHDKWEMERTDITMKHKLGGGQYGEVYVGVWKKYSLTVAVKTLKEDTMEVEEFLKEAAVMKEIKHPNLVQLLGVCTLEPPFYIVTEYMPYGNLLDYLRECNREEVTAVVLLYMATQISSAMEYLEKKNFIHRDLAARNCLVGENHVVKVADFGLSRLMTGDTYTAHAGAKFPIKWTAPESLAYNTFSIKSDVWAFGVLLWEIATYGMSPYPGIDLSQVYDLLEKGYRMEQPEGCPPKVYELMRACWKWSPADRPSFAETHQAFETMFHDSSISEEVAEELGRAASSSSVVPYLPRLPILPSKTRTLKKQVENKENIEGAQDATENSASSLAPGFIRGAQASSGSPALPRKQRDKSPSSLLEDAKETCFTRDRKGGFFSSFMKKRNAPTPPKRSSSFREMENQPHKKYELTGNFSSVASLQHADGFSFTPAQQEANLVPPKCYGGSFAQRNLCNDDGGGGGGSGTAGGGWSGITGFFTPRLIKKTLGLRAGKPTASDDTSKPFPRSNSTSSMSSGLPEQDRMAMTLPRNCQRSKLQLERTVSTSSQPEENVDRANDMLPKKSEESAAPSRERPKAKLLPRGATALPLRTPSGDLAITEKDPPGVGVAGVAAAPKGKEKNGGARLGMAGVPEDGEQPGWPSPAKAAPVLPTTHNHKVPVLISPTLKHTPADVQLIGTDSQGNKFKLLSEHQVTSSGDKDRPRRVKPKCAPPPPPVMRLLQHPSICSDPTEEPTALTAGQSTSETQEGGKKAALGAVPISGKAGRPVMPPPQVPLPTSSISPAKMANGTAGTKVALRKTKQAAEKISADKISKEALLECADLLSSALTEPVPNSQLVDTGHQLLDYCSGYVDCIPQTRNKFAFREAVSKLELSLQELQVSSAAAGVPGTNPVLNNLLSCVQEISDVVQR

[5] = target: Proto-oncogene tyrosine-protein kinase Src (Homo sapiens) (UniProt P12931); assay: Inhibition of c-Src at >1000 nM
Chain of Proto-oncogene tyrosine-protein kinase Src (Homo sapiens) (P12931 2-536 limits assumed): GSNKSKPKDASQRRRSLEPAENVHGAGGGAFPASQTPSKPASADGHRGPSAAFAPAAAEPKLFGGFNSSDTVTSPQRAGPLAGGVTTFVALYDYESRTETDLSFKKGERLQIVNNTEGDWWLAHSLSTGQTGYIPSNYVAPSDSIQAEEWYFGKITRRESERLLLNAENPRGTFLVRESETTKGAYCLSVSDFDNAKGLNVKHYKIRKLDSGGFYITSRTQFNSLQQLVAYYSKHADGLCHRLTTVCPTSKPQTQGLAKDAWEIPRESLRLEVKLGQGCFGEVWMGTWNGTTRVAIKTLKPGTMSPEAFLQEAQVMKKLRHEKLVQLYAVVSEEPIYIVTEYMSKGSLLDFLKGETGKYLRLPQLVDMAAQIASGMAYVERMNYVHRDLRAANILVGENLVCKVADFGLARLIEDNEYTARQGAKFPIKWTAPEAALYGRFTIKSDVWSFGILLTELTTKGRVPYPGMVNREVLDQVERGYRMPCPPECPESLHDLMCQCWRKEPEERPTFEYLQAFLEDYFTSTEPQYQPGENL

[6] = Oral bioavailability in rat at 35 mg/kg; type: ADME, organism-based; conditions: in vivo
Procedure, shortened: (§1)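 Rats given a single oral dose (35 mg/kg) and a separate single intravenous dose (35 mg/kg). Pharmacokinetic parameters were derived from these two dosings.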

[7] = Cmax in rat at 35 mg/kg, po; type: ADME, organism-based; set-up: dose 35 mg/kg, route oral; conditions: in vivo; procedure, shortened: as §1
Rattus norvegicus = assay: AUC in rat at 35 mg/kg, po; type: ADME, organism-based, Plasma; set-up: dose 35 mg/kg, route oral; conditions: in vivo; procedure, shortened: as §1
[8] = Half life in rat at 35 mg/kg, po; type: ADME, organism-based; set-up: dose 35 mg/kg, route oral; conditions: in vivo; procedure, shortened: as §1
[9] = Clearance in rat at 35 mg/kg, iv and 35 mg/kg, po; type: ADME, organism-based; conditions: in vivo; procedure, shortened: as §1
[10] = Volume of distribution at steady state in rat at 35 mg/kg, iv and 35 mg/kg, po; type: ADME, organism-based; conditions: in vivo, read-out: Vdss; procedure, shortened: as §1
[11] = Mean residence time in rat at 35 mg/kg, iv and 35 mg/kg, po; type: ADME, organism-based; conditions: in vivo; procedure, shortened: as §1
A-431 = assay: Antitumor activity against human A431 cells xenografted in mouse assessed as inhibition of tumor growth administered as po qd; type: functional, organism-based
Procedure, shortened: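 Mice carried A431 xenografts. At a tumor volume of about 20 mm³ they were randomized, n = 10/group. Dosing was oral, once daily, at 30, 60 and 120 mg/kg in 0.5% CMC-Na vehicle, for 18–30 days. The positive control was Taxol 30 mg/kg ip once weekly. Tumor size was followed.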

| SMILES | IC50 [1] [nM] | IC50 [2] [nM] | also measured |
| --- | --- | --- | --- |
| Brc1cccc(Nc2ncnc3cc4c(cc23)OCCOCCO4)c1 | 55 | – | – |
| Brc1cccc(Nc2ncnc3cc4c(cc23)OCCCSCCCO4)c1 | 8 | > 1000 | – |
| Fc1ccc(Nc2ncnc3cc4c(cc23)OCCOCCOCCO4)cc1Cl | 2 | 45 | – |
| Brc1cccc(Nc2ncnc3cc4c(cc23)OCCOCOCOCCO4)c1 | 5 | 50 | – |
| Brc1cccc(Nc2ncnc3cc4c(cc23)OCCSCCO4)c1 | 7 | > 1000 | – |
| Cc1ccc(S(=O)(=O)N2CCOc3cc4ncnc(Nc5cccc(Br)c5)c4cc3OCC2)cc1 | 150 | – | – |
| Brc1cccc(Nc2ncnc3cc4c(cc23)OCCCO4)c1 | 85 | – | – |
| C#Cc1cccc(Nc2ncnc3cc4c(cc23)OCCOCCOCCO4)c1 [ICOTINIB] | 2 | 45 | inhibition [3]: inactive; inhibition [4]: inactive; inhibition [5]: inactive; bioavailability [6]: 52%; Cmax [7]: 6120 ng/mL; AUC (Rattus norvegicus): 49.4 µg/mL; half-life [8]: 2.8 h; clearance [9]: 21 mL/min/kg; Vd [10]: 3.9 L/kg; MRT [11]: 6.9 h; inhibition (A-431): Dose-dependent effect |
| Brc1cccc(Nc2ncnc3cc4c(cc23)Oc2ccccc2O4)c1 | 120 | – | – |
| Brc1cccc(Nc2ncnc3cc4c(cc23)OCCOCCOCCO4)c1 | 5 | 50 | – |
| Clc1cccc(Nc2ncnc3cc4c(cc23)OCCOCCOCCO4)c1 | 2 | 55 | – |
